Experimental data published in ChEMBL document CHEMBL1158591, “Discovery of 2-chloro-N-((4,4-difluoro-1-hydroxycyclohexyl)methyl)-5-(5-fluoropyrimidin-2-yl)benzamide as a potent and CNS penetrable P2X7 receptor antagonist” (Bioorg Med Chem Lett, 2010).

Key:
Assay type in all cases: ADME, organism-based
Rattus norvegicus = assay: Volume of distribution at steady state in Sprague-Dawley rat at 1 mg/kg, iv and po; parameters: dose 1 mg/kg; settings: in vivo
Method in brief: (§1)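 Male Sprague Dawley rats, IV/PO crossover pharmacokinetics, dosed at 1 mpk by each route.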

[1] = Ratio of drug level in brain to plasma in iv dosed Sprague-Dawley rat; settings: brain and plasma
Method in brief: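 Male Sprague Dawley rats given a steady-state IV infusion. Ratio is compound concentration in brain over that in plasma.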

[2] = Oral bioavailability in Sprague-Dawley rat at 1 mg/kg, po; settings: in vivo; method in brief: as §1

Vdss (Rattus norvegicus) [L/kg] | Kp [1] | bioavailability [2] [%] | Compound
0.9 | 0.7 | 35 | O=C(NCC1(O)CCCCCC1)c1cc(-c2ncc(F)cn2)ccc1Cl
1.3 | 1.3 | 84 | O=C(NCC1(O)CCC(F)(F)CC1)c1cc(-c2ncc(F)cn2)ccc1Cl
